# Measurements published in ChEMBL document CHEMBL3351782, “Synthesis and biological evaluation of glaucocalyxin A derivatives as potential anticancer agents” (Eur J Med Chem, 2014).
# pIC50: −log10 of the molar value.
# Columns and labels:
# [1] = Antiproliferative activity against human SMMC7721 cells after 48 hrs by MTT assay; format: functional, cell-based; conditions: SMMC-7721, 48 h
# Procedure, shortened: (§1)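 Cells were seeded at 3 × 10^3 per well and exposed 24 h later, while growing exponentially, to compounds at final concentrations of 1.25 to 40 for 48 h. MTT (5 mg/mL in PBS) was then added for 6 h. The medium was aspirated, the formazan dissolved in DMSO and absorbance read at 570 nm. Survival is relative to untreated cells; IC50 comes from triplicate wells in at least three independent experiments.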
# B16 = test: Antiproliferative activity against mouse B16 cells after 48 hrs by MTT assay; format: functional, cell-based; conditions: B16, 48 h; procedure, shortened: as §1
# [2] = Antiproliferative activity against human SGC7901 cells after 48 hrs by MTT assay; format: functional, cell-based; conditions: SGC-7901, 48 h; procedure, shortened: as §1
# A549 = test: Antiproliferative activity against human A549 cells after 48 hrs by MTT assay; format: functional, cell-based; conditions: A549, 48 h; procedure, shortened: as §1
# KB = test: Antiproliferative activity against human KB cells after 48 hrs by MTT assay; format: functional, cell-based; procedure, shortened: as §1
# [3] = Antiproliferative activity against human HL60 cells after 48 hrs by MTT assay; format: functional, cell-based; conditions: HL-60, 48 h; procedure, shortened: as §1
# [4] = Antiproliferative activity against human HL7702 cells after 48 hrs by MTT assay; format: cell-based; conditions: L02, 48 h; procedure, shortened: as §1
SMILES,pIC50 [1],pIC50 (B16),pIC50 [2],pIC50 (A549),pIC50 (KB),pIC50 [3],pIC50 [4]
Cc1cccc(NCC2C(=O)[C@@]34[C@H](O)C[C@@H]5C(C)(C)C(=O)CC[C@@]5(C)[C@@H]3CC[C@@H]2[C@H]4O)c1 (stereo partly drawn),4.68,4.84,4.41,4.55,4.53,4.87,
Cc1ccccc1NCC1C(=O)[C@@]23[C@H](O)C[C@@H]4C(C)(C)C(=O)CC[C@@]4(C)[C@@H]2CC[C@@H]1[C@H]3O (stereo partly drawn),4.65,4.72,4.42,4.61,4.63,4.74,
CC1(C)C(=O)CC[C@]2(C)[C@@H]1C[C@@H](O)[C@]13C(=O)C(CNc4ccc(Cl)cc4)[C@H](CC[C@@H]21)[C@H]3O (stereo partly drawn),4.85,5.03,4.67,4.80,5.18,4.85,
CC1(C)C(=O)CC[C@]2(C)[C@@H]1C[C@@H](O)[C@]13C(=O)C(CNc4ccccc4F)[C@H](CC[C@@H]21)[C@H]3O (stereo partly drawn),4.84,5.02,4.61,4.69,4.95,4.81,
CC1(C)C(=O)CC[C@]2(C)[C@@H]1C[C@@H](O)[C@]13C(=O)C(CNc4ccc(C(=O)O)cc4)[C@H](CC[C@@H]21)[C@H]3O (stereo partly drawn),4.78,5.17,4.65,4.93,5.21,4.98,4.45
CC1(C)C(=O)CC[C@]2(C)[C@@H]1C[C@@H](O)[C@]13C(=O)C(CNc4ccccc4Br)[C@H](CC[C@@H]21)[C@H]3O (stereo partly drawn),4.55,4.82,4.48,4.49,4.86,4.90,
COc1ccc(NCC2C(=O)[C@@]34[C@H](O)C[C@@H]5C(C)(C)C(=O)CC[C@@]5(C)[C@@H]3CC[C@@H]2[C@H]4O)cc1 (stereo partly drawn),4.74,4.92,4.65,4.87,5.19,5.24,
CC1(C)C(=O)CC[C@]2(C)[C@@H]1C[C@@H](O)[C@]13C(=O)C(CNc4ccc(Br)cc4)[C@H](CC[C@@H]21)[C@H]3O (stereo partly drawn),4.74,4.96,4.60,4.72,5.20,4.84,
CC1(C)C(=O)CC[C@]2(C)[C@@H]1C[C@@H](O)[C@]13C(=O)C(CNc4ccccc4Cl)[C@H](CC[C@@H]21)[C@H]3O (stereo partly drawn),4.49,4.78,4.54,4.67,4.96,4.64,
CC1(C)C(=O)CC[C@]2(C)[C@@H]1C[C@@H](O)[C@]13C(=O)C(CNc4ccc(S(=O)(=O)c5ccccc5)cc4)[C@H](CC[C@@H]21)[C@H]3O (stereo partly drawn),4.85,4.98,4.81,4.86,5.25,4.82,
CC(=O)c1ccc(NCC2C(=O)[C@@]34[C@H](O)C[C@@H]5C(C)(C)C(=O)CC[C@@]5(C)[C@@H]3CC[C@@H]2[C@H]4O)cc1 (stereo partly drawn),4.58,4.74,4.50,4.66,4.90,4.93,
CC1(C)C(=O)CC[C@]2(C)[C@@H]1C[C@@H](O)[C@]13C(=O)C(CNc4ccc(F)cc4)[C@H](CC[C@@H]21)[C@H]3O (stereo partly drawn),4.70,4.89,4.47,4.64,4.91,4.75,
CC1(C)C(=O)CC[C@]2(C)[C@@H]1C[C@@H](O)[C@]13C(=O)C(CNc4cccc(C#N)c4)[C@H](CC[C@@H]21)[C@H]3O (stereo partly drawn),4.72,4.74,4.61,4.67,5.09,4.63,
CC1(C)C(=O)CC[C@]2(C)[C@@H]1C[C@@H](O)[C@]13C(=O)C(CNc4ccccc4)[C@H](CC[C@@H]21)[C@H]3O (stereo partly drawn),4.32,4.94,4.49,4.43,4.51,4.82,
O=c1[nH]cc(F)c(=O)[nH]1 [FLUOROURACIL],4.17,4.75,4.22,4.29,4.27,4.57,
CC1(C)C(=O)CC[C@]2(C)[C@@H]1C[C@@H](O)[C@]13C(=O)C(CNC4CCCCC4)[C@H](CC[C@@H]21)[C@H]3O (stereo partly drawn),4.82,5.25,4.68,4.95,4.95,5.03,5.05
